≈ marks a conversion by molar mass, not a printed value.
Assays:
[1] = system: Cryptococcus neoformans; experiment: Growth inhibition of Cryptococcus neoformans ATCC 32264 at 250 ug/ml incubated for 48 hrs under dark condition by broth microdilution method relative to control; assay type: functional; conditions: ATCC 32264, 48 h, read-out: GI
How it was run: (§1)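 CLSI M27-A3 broth microdilution in RPMI-1640, DMSO ≤1%. Inoculum 1-5 × 10^3 CFU/mL. Incubated 48 h at 30 °C, dark. % inhibition = 100 − (OD405 test − sterility control)/(OD405 growth control − sterility control), with growth and sterility control wells. Triplicate.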

[2] = system: Cryptococcus neoformans; experiment: Antifungal activity against Cryptococcus neoformans ATCC 32264 incubated for 48 hrs under dark condition by broth microdilution method; assay type: functional; conditions: ATCC 32264, 48 h
How it was run: (§2)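 CLSI M27-A3 broth microdilution in RPMI-1640, DMSO ≤1%, compounds at 250-0.98 µg/mL final. Inoculum 1-5 × 10^3 CFU/mL. Incubated 48 h at 30 °C in a moist dark chamber, read at OD405. MIC80 and MIC50 taken from % inhibition dose-response curves (mean ± SEM, triplicate). Amphotericin B was the positive control.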

[3] = system: Cryptococcus neoformans; experiment: Growth inhibition of Cryptococcus neoformans ATCC 32264 at 31.25 ug/ml incubated for 48 hrs under dark condition by broth microdilution method relative to control; assay type: functional; conditions: ATCC 32264, 48 h, read-out: GI; how it was run: as §1
[4] = system: U-937; experiment: Cytotoxicity against human U937 cells after 72 hrs by MTT assay; assay type: cell-based; conditions: u-937, 72 h
How it was run: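 Exponentially growing U-937 at 1 × 10^5 cells/mL in RPMI-1640 with 10% FBS were exposed to 200, 50, 12.5 and 3.125 µg/mL for 72 h at 37 °C, 5% CO2. MTT for 3 h, stopped with isopropanol/SDS, formazan read at 570 nm, blank-corrected. LC50 by Probit from % viability against untreated cells. Triplicate, at least two independent experiments.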

[5] = system: Staphylococcus aureus; experiment: Antibacterial activity against vancomycin-intermediate Staphylococcus aureus after 24 hrs by resazurin dye based microdilution assay; assay type: functional
How it was run: (§3)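 MIC taken as the lowest concentration giving visible inhibition and/or by resazurin (1 mg/mL). Gentamicin was the control. Run in duplicate, repeated at least three times.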

[6] = system: Candida albicans; experiment: Growth inhibition of Candida albicans ATCC 10231 at 62.5 ug/ml incubated for 48 hrs under dark condition by broth microdilution method relative to control; assay type: functional; conditions: ATCC 10231, 48 h, read-out: GI; how it was run: as §1
[7] = system: Cryptococcus neoformans; experiment: Growth inhibition of Cryptococcus neoformans ATCC 32264 at 125 ug/ml incubated for 48 hrs under dark condition by broth microdilution method relative to control; assay type: functional; conditions: ATCC 32264, 48 h, read-out: GI; how it was run: as §1
[8] = system: Candida albicans; experiment: Growth inhibition of Candida albicans ATCC 10231 at 15.62 ug/ml incubated for 48 hrs under dark condition by broth microdilution method relative to control; assay type: functional; conditions: ATCC 10231, 48 h, read-out: GI; how it was run: as §1
[9] = system: Cryptococcus neoformans; experiment: Growth inhibition of Cryptococcus neoformans ATCC 32264 at 62.5 ug/ml incubated for 48 hrs under dark condition by broth microdilution method relative to control; assay type: functional; conditions: ATCC 32264, 48 h, read-out: GI; how it was run: as §1
[10] = system: Candida albicans; experiment: Growth inhibition of Candida albicans ATCC 10231 at 125 ug/ml incubated for 48 hrs under dark condition by broth microdilution method relative to control; assay type: functional; conditions: ATCC 10231, 48 h, read-out: GI; how it was run: as §1
[11] = system: Klebsiella pneumoniae; experiment: Antibacterial activity against ESBL positive Klebsiella pneumoniae ATCC 700603 after 24 hrs by resazurin dye based microdilution assay; assay type: functional; conditions: Klebsiella pneumoniae, 700603, 24 h; how it was run: as §3
[12] = system: Leishmania panamensis; experiment: Antileshmanial activity against EpiR/GFP fused Leishmania panamensis MHOM/CO/87/UA140 intracellular amastigotes infected in human […] cells after 72 hrs by flow cytometric method; assay type: functional, cell-based; conditions: MHOM/CO/87/UA140, 72 h
How it was run: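 PMA-treated U-937 cells (3 × 10^5 cells/mL) infected with stationary-phase GFP L. panamensis promastigotes (15:1), 3 h at 34 °C, then washed. After 24 h, compounds added at 50, 12.5, 3.125 and 0.78 µg/mL for 72 h at 37 °C. EC50 by Probit; triplicate, two experiments.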

[13] = system: Staphylococcus aureus; experiment: Antibacterial activity against methicillin-resistant Staphylococcus aureus ATCC 43300 after 24 hrs by resazurin dye based microdilution assay; assay type: functional; conditions: ATCC 43300, 24 h
How it was run: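 Broth microdilution in Mueller Hinton broth, inoculum 5 × 10^5 – 8 × 10^5. Compound stocks diluted in MHB with 5% DMSO and 0.1% Tween 80. Incubation 24 h at 35-37 °C. MIC is the lowest concentration with visible growth inhibition and/or by resazurin (1 mg/mL) read-out. Gentamicin as control. Run in duplicate, replicated at least three times.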

[14] = system: Candida albicans; experiment: Growth inhibition of Candida albicans ATCC 10231 at 7.8 ug/ml incubated for 48 hrs under dark condition by broth microdilution method relative to control; assay type: functional; conditions: ATCC 10231, 48 h, read-out: GI; how it was run: as §1
[15] = system: Pseudomonas aeruginosa; experiment: Antibacterial activity against Pseudomonas aeruginosa ATCC 27853 after 24 hrs by resazurin dye based microdilution assay; assay type: functional; conditions: ATCC 27853, 24 h; how it was run: as §3
[16] = system: Trypanosoma cruzi; experiment: Antitrypanosomal activity against Trypanosoma cruzi Tulahuen intracellular amastigote harboring LacZ infected in human U937 cells after 72 hrs by CPRG/Nonidet reagent based spectrophotometric method; assay type: functional, cell-based; conditions: U-937, 72 h
How it was run: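 U-937 cells at 2.5 × 10^5 cells/mL in RPMI-1640 with 10% serum and 0.1 µg/mL PMA were infected with β-galactosidase-transfected Tulahuen epimastigotes at 5 parasites per cell. Infected cells were exposed to 50, 12.5, 3.125 and 0.78 µg/mL for 72 h. CPRG (100 uM) and 0.1% Nonidet P-40 were added for 3 h, read at 570 nm. EC50 by Probit. Triplicate, at least two experiments; benznidazole as reference.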

[17] = system: Staphylococcus aureus; experiment: Antibacterial activity against methicillin-sensitive Staphylococcus aureus ATCC 25923 after 24 hrs by resazurin dye based microdilution assay; assay type: functional; conditions: ATCC 25923, 24 h; how it was run: as §3
[18] = system: Cryptococcus neoformans; experiment: Growth inhibition of Cryptococcus neoformans ATCC 32264 at 15.62 ug/ml incubated for 48 hrs under dark condition by broth microdilution method relative to control; assay type: functional; conditions: ATCC 32264, 48 h, read-out: GI; how it was run: as §1
[19] = system: Candida albicans; experiment: Growth inhibition of Candida albicans ATCC 10231 at 31.25 ug/ml incubated for 48 hrs under dark condition by broth microdilution method relative to control; assay type: functional; conditions: ATCC 10231, 48 h, read-out: GI; how it was run: as §1
[20] = system: Cryptococcus neoformans; experiment: Growth inhibition of Cryptococcus neoformans ATCC 32264 at 3.4 ug/ml incubated for 48 hrs under dark condition by broth microdilution method relative to control; assay type: functional; conditions: ATCC 32264, 48 h, read-out: GI
[21] = system: Candida albicans; experiment: Growth inhibition of Candida albicans ATCC 10231 at 250 ug/ml incubated for 48 hrs under dark condition by broth microdilution method relative to control; assay type: functional; conditions: ATCC 10231, 48 h, read-out: GI; how it was run: as §1
[22] = system: Candida albicans; experiment: Growth inhibition of Candida albicans ATCC 10231 at 3.4 ug/ml incubated for 48 hrs under dark condition by broth microdilution method relative to control; assay type: functional; conditions: ATCC 10231, 48 h, read-out: GI
[23] = system: Plasmodium falciparum; experiment: Antiplasmodial activity against chloroquine-sensitive Plasmodium falciparum 3D7 assessed as reduction in parasitic LDH activity after 48 hrs by Malstat reagent based […] method; assay type: functional; conditions: 3D7, 48 h
How it was run: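 Unsynchronized P. falciparum 3D7 at 0.5% parasitemia and 1% hematocrit in RPMI with 3% Albumax II. Exposed to 100, 25, 6.25 and 1.56 µg/mL for 48 h at 37 °C under 90% N2/5% CO2/5% O2. After three freeze-thaw cycles, LDH measured with Malstat and NBT/PES, 1 h in the dark, read at 650 nm. IC50 by Probit; triplicate, ≥2 experiments.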

[24] = system: Klebsiella pneumoniae; experiment: Antibacterial activity against carbapenemase positive Klebsiella pneumoniae BAA 1705 after 24 hrs by resazurin dye based microdilution assay; assay type: functional; conditions: BAA 1705, 24 h; how it was run: as §3
[25] = system: Candida albicans; experiment: Antifungal activity against Candida albicans ATCC 10231 incubated for 48 hrs under dark condition by broth microdilution method; assay type: functional; conditions: ATCC 10231, 48 h; how it was run: as §2
[26] = system: Cryptococcus neoformans; experiment: Growth inhibition of Cryptococcus neoformans ATCC 32264 at 7.8 ug/ml incubated for 48 hrs under dark condition by broth microdilution method relative to control; assay type: functional; conditions: ATCC 32264, 48 h, read-out: GI; how it was run: as §1
[27] = system: Escherichia coli; experiment: Antibacterial activity against Escherichia coli ATCC 25922 after 24 hrs by resazurin dye based microdilution assay; assay type: functional; conditions: ATCC 25922, 24 h; how it was run: as §3
[28] = system: Neisseria gonorrhoeae; experiment: Antibacterial activity against beta lactamase positive Neisseria gonorrhoeae ATCC 31426 by oxidase test; assay type: functional
How it was run: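 Agar dilution MIC on GC agar with 1% isovitalex containing increasing compound concentrations. Plates inoculated with about 1×10^4 CFU (5 µL). MIC is the lowest concentration that inhibited growth, with growth confirmed by oxidase test. Run in duplicate, repeated at least three times.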

Clc1ccc(N2N=C(c3ccc(Br)cc3)CC2c2cccc(Nc3ccnc4cc(Cl)ccc34)c2)cc1 (stereo not given)
inhibition of growth at 250 µg/mL [1]: 27.5% | MIC50 [2]: ≥ 250 µg/mL | MIC80 [2]: ≥ 250 µg/mL | inhibition of growth at 31.25 µg/mL [3]: 17% | LC50 [4]: 35.7 µg/mL (≈ 60.7 µM) | MIC [5]: > 1000 µg/mL | inhibition of growth at 62.5 µg/mL [6]: 13.7% | inhibition of growth at 125 µg/mL [7]: 23% | inhibition of growth at 15.62 µg/mL [8]: 6.77% | inhibition of growth at 62.5 µg/mL [9]: 17.8% | inhibition of growth at 125 µg/mL [10]: 23.4% | MIC [11]: > 1000 µg/mL | EC50 [12]: 16 µg/mL (≈ 27.2 µM) | MIC [13]: > 1000 µg/mL | inhibition of growth at 7.8 µg/mL [14]: 6.28% | MIC [15]: > 1000 µg/mL | EC50 [16]: 29.5 µg/mL (≈ 50.1 µM) | MIC [17]: > 1000 µg/mL | inhibition of growth at 15.62 µg/mL [18]: 0.14% | inhibition of growth at 31.25 µg/mL [19]: 7.39% | inhibition of growth at 3.4 µg/mL [20]: 0% | inhibition of growth at 250 µg/mL [21]: 39.6% | inhibition of growth at 3.4 µg/mL [22]: 3.47% | EC50 [23]: 10.3 µg/mL (≈ 17.4 µM) | MIC [24]: > 1000 µg/mL | MIC50 [25]: ≥ 250 µg/mL | MIC80 [25]: ≥ 250 µg/mL | inhibition of growth at 7.8 µg/mL [26]: 0% | MIC [27]: > 1000 µg/mL | MIC [28]: > 1000 µg/mL

— ChEMBL document CHEMBL4038284, “Synthesis of novel quinoline-based 4,5-dihydro-1H-pyrazoles as potential anticancer, antifungal, antibacterial and antiprotozoal agents” (Eur J Med Chem, 2017)
